From ChEMBL document CHEMBL3112425, “Design, synthesis, and structure-activity relationship studies of a potent PACE4 inhibitor” (J Med Chem, 2014)
Peptide text beside a SMILES is read from it. * marks the point of attachment. X1 = N=C(N)NC/C=C/CN*

What was measured:
[1] = tested on: LNCaP; assay: Cytotoxicity against human LNCAP cells after 72 hrs by MTT assay; format: functional, cell-based
Procedure, shortened: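 Prostate cancer cells were kept in RPMI 1640 at 37 °C, 5% CO2, with 5% FBS for DU145 and 10% FBS for LNCaP and PC3. After 24 h, medium was changed and peptides added at various concentrations, up to 350 μM. Viability was read by MTT after 72 h treatment. IC50 from dose–response curves, triplicate, mean ± SEM.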

[2] = target: T1, Proprotein convertase subtilisin/kexin type 6 (Homo sapiens, UniProt P29122); assay: Inhibition of human recombinant PACE4 expressed in drosophila schneider 2 cells using pyroGlu-Arg-Thr-Lys-Arg-AMC as substrate after 1 hr
T1 sequence (P29122 whole entry): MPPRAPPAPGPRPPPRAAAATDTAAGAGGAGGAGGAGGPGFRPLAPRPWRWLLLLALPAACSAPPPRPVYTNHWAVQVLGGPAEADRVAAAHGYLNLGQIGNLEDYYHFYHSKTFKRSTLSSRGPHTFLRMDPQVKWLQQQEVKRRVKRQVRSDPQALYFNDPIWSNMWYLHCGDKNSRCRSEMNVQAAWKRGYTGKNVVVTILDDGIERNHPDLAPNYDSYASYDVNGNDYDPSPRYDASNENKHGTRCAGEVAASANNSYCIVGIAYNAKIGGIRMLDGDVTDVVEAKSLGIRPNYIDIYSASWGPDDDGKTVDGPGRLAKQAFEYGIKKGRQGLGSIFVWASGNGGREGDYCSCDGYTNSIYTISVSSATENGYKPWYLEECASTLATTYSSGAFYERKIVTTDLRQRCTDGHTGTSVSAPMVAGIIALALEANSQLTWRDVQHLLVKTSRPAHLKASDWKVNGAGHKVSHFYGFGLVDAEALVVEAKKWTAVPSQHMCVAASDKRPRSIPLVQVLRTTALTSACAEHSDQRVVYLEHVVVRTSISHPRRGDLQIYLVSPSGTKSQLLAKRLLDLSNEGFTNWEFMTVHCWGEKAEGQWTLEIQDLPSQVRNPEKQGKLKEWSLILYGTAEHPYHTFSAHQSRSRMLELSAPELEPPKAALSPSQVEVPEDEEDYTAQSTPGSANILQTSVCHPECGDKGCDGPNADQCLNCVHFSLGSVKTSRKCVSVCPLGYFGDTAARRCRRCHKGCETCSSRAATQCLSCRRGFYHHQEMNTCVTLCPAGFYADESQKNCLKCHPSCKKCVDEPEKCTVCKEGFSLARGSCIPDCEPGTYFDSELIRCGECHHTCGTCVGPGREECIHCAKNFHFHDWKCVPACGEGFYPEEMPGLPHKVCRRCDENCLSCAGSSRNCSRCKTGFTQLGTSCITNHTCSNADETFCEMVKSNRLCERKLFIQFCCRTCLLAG
Procedure, shortened: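 Human enzymes were expressed in Drosophila S2 cells and purified. Fluorogenic pyroGlu-RTKR-AMC was used at fixed concentration with varied inhibitor, 37 °C over 1 h. Buffers: furin, 100 mM Hepes pH 7.5, 1 mM CaCl2, 1 mM β-mercaptoethanol, 1.8 mg/mL BSA; PACE4 and PC7, 20 mM Bis-Tris pH 6.5, 1 mM CaCl2, 1.8 mg/mL BSA; PC2, same buffer at pH 5.7. Ki from IC50 (Cheng–Prusoff), or apparent Ki (Morrison) for tight binders. Triplicate, mean ± SD.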

Ki [2]: 0.0053 µM
Compound: CC(=O)N[C@@H](CC(C)C)C(=O)N[C@@H](CC(C)C)C(=O)N[C@@H](CC(C)C)C(=O)N[C@@H](CC(C)C)C(=O)N[C@@H](CCCNC(=N)N)C(=O)N[C@H](C(=O)N[C@@H](CCCCN)C(=O)NC/C=C/CNC(=N)N)C(C)C (Ac-LLLLRVK-X1)
IC50 [1]: 70 µM
